Results as given in publication PMC9112330 (ACS Infectious Diseases, 2022).

Assay: In vivo fluorescence bioimaging / biodistribution
Design: species or system mouse
Conditions: n = 2
Method in brief: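 AF680 was attached through a cysteine inserted between the PNA and the dendron, by maleimide coupling. Two NMRI-nu mice received 200 μL of 10 μM labelled conjugate. Under 2% isoflurane, epifluorescence was imaged at 675/720 nm from pre-injection to 48 h, followed by an ex vivo organ scan. Body and kidney ROI signals were expressed as % of initial signal (Y0, from linear regression of the first three points), and half-life came from one-phase decay fit.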

With “H-(Gbu)8-(DAB)4-(DAB)2-DAB-Cys(AF680)-CTCATACTCT-NH2 [AF680-PNA4897]” as the substance, how does the “organ accumulation of remaining fluorescence” value (ex vivo scan of excised organs 48 h post i.v. administration) read?
The value was “accumulated predominantly in the kidney and in the liver”.

What about the “time to distribution in the whole body” value (i.v. tail vein, 200 μL of 10 μM, nude mice, near-IR fluorescence imaging) of the same substance?
The value was less than 5 min.
